STEP block: STEP phosphatase inhibitors, primary screen, biochemical, fluorescence intensity, uHTS. Tyrosine-protein phosphatase non-receptor type 5 (Homo sapiens), P54829. 0.25% of 360,000 active. inhibition, % at 20 µM. recombinant STEP, OMFP fluorogenic substrate;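 active = inhibition at 20 µM, scaled per plate between control wells, above about 37%, limit read from the data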;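 also: 0% = DMSO with enzyme and substrate and 100% = substrate only without enzyme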
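System: STEP (striatal-enriched tyrosine phosphatase) enzyme, cell-free; medium: Bis-Tris pH 6.0 buffer with DTT, detergent; dosing: 20 µM, 1% DMSO; times: reaction 20 min, ambient temperature; detection: fluorescence, 480/540 nm; read-out basis: normalized % inhibition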
LMPTP block: LMPTP phosphatase inhibitors, primary screen, biochemical, fluorescence intensity, uHTS | Low molecular weight phosphotyrosine protein phosphatase (Homo sapiens), P24666 | recombinant LMPTP-A, OMFP fluorogenic substrate | inhibition, % at 20 µM | 0.22% of 360,000 active;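 active = compounds that cut the enzyme signal by at least half of the control window in the single-dose screen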;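 also: plate controls were DMSO wells with enzyme plus substrate for no effect and substrate without enzyme for full effect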
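test system = LMPTP-A | amount = 0.625 nM LMPTP-A final | reagent = fluorogenic phosphatase substrate OMFP at 400 µM final | incubation = 50 min at room temperature | benchmarks = no-enzyme low control, uninhibited high control | medium = Bis-Tris pH 6.0, DTT, detergent | signal = fluorescence intensity of OMFP turnover product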
Scp-1 inhibitor: Scp-1 phosphatase inhibitors, primary screen, biochemical, colorimetric, uHTS. Recombinant Scp1, phosphopeptide, malachite green phosphate absorbance. inhibition, % at 20 µM. Carboxy-terminal domain RNA polymerase II polypeptide A small phosphatase 1 (Homo …. 0.88% of 340,000 active;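 active = inhibition above about 50% at 20 µM, limit read from the data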;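 also: plate controls were DMSO wells with enzyme for no effect and wells lacking enzyme for full effect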
Target sequence (Q9GZU7 76-261 limits assumed): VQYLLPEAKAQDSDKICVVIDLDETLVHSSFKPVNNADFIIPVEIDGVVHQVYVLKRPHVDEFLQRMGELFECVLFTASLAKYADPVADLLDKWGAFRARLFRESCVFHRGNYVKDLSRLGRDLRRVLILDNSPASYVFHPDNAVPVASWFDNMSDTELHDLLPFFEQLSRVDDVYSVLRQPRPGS
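Test system: SCP-1 phosphatase catalytic domain, residues 76-261 | Compound dosing: One concentration, 20 µM, with 1.0% DMSO | Schedule: 45 min room-temperature reaction, 5 min colour, 30 min stabiliser | Detection: Absorbance at 630 nm | Read-out basis: % inhibition of SCP-1 phosphate liberation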
Rpn11 inh: Rpn11 (PSMD14) deubiquitinase inhibitors, primary screen, biochemical, fluorescence polarization, uHTS; human 26S proteasome, Ub4-pepOG fluorescence polarization; 20S core pre-blocked with epoxomicin; 26S proteasome non-ATPase regulatory subunit 14 (Homo sapiens), O00487; AID 588493, 2011; 0.59% of 360,000 active; inhibition, % at 20 µM;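 active = inhibition at 20 µM, scaled to each plate's controls, above about 33%, limit read from the data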
SUMO1 PPI mod: modulators of SUMO1 protein-protein interactions, primary screen, biochemical, uHTS; Small ubiquitin-related modifier 1 (Homo sapiens), P63165; inhibition, % at 20 µM; SUMO1 binding to a labelled peptide, TR-FRET, 1 h; AID 602429, 2012; 0.33% of 360,000 active; in the data active = inhibition above about 37%
Target sequence (P63165 whole entry, looked up): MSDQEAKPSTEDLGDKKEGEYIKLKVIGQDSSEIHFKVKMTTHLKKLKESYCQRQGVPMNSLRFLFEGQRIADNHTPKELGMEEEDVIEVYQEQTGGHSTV
DNMT1 inh: human DNMT1 methyltransferase inhibitors, primary screen, biochemical, molecular beacon, fluorescence, HinP1I cleavage, uHTS. DNA (cytosine-5)-methyltransferase 1 (Homo sapiens), P26358. inhibition (reported as % activation of signal), % at 10 µM. 0.83% of 360,000 active; in the data active = inhibition above about 50%
Active calls of the source: *; · = no result given; + = active, no number. Rows were chosen to be rich in hits. Some 2.3% of all compounds tested hit in one or more screens of this group.

SMILES	STEP block	LMPTP block	Scp-1 inhibitor	Rpn11 inh	SUMO1 PPI mod	DNMT1 inh
Cc1ccc(/C(O)=C2/C(=O)C(=O)N(c3ccccn3)C2c2cccc([N+](=O)[O-])c2)cc1 (stereo unspecified)	0	5	-1	4	-15	3
O=C(O)C1CC1c1ccc(Br)cc1 (stereo unspecified)	-1	-3	2	2	-2	2
COc1cc(/C=C2\SC(=Nc3ccc(Cl)c(C(=O)O)c3)NC2=O)c(Br)c(Br)c1O	27	-23	53*	·	-21	27
Oc1c(N=Nc2nn[nH]n2)ccc2ccccc12	3	9	·	-20	50*	36
CN(C)c1ccc(/C=C/c2cccc[n+]2[O-])cc1	0	-1	-7	37	-16	4
O=C(O)CC(C(=O)O)N1C(=O)/C(=C/c2ccc(-c3nc4ccccc4s3)o2)SC1=S (stereo unspecified)	63*	31	80*	71*	87*	107*
COc1ccc(OC)c2sc(N(CCN(C)C)C(=O)c3cc(Cl)sc3Cl)nc12	-3	8	9	4	3	0
COc1cc2c(cc1OC)C(=O)C(Br)CC2 (stereo unspecified)	4	6	·	19	111*	83*
COC(=O)c1ccc(C23CC4(C2)[C@H](CN(CC2CCCCC2)[C@@H]4c2ccccc2)C3c2ccccc2)cc1 (stereo partly specified)	3	3	8	22	1	17
O=S(=O)(NCc1ccccc1)c1ccc(Cl)cc1	-2	-1	-17	2	3	2
O=C(N/C=C/c1ccco1)NCc1ccccc1	6	4	41	6	5	61*
N#Cc1ccc(CC(C(=O)O)N2Cc3ccccc3C2=O)cc1 (stereo unspecified)	0	0	5	-1	3	-1
CCCCCC(=O)N1CC2(CC(c3cccc(NC(=O)CC)c3)=NO2)C[C@H]1C(N)=O (stereo partly specified)	0	1	-4	-6	3	6
Cc1ccc(-c2nnn(CC(=O)N(Cc3cccs3)C(C(=O)NC3CCCC3)c3ccncc3)n2)cc1 (stereo unspecified)	3	1	13	12	45*	-21
O=Nc1c2cc(-c3ccccc3)[nH]nc-2c2ccccc12	7	5	62*	4	13	26
O=C(NC1CCCCC1)c1sc(=S)n2c1[nH]c(=O)c1ccccc12	8	19	80*	11	11	-6
COc1ccccc1NC(=O)C(C)OC(=O)C1CC(=O)N(c2ccc3c(c2)OCCO3)C1 (stereo unspecified)	0	0	-7	5	2	2
CCN(CC)CCOC(=O)c1ccc(NC(=O)CCCN2C(=O)S/C(=C/c3ccc(OC)cc3)C2=S)cc1	4	2	1	68*	-79	10
Cc1ccc(Cl)cc1Nc1nc(-c2sc(NC(=O)C(C)(C)C)nc2C)cs1	1	2	14	19	104*	-38
CCN1CCc2nc(N)sc2C1	96*	1	-12	4	-2	-2
Cc1ccc(S(=O)(=O)N2CCN(C(=O)C(C)Cn3cncn3)CC2)cc1 (stereo unspecified)	-2	-1	11	-2	33	2
CCCCn1nnnc1C(c1cc2ccccc2o1)N1CCN(c2cc(C)nc3ccccc23)CC1 (stereo unspecified)	·	78*	·	·	2	·
CC(=O)C1=CCC(c2ccc(Cl)cc2)N(S(=O)(=O)c2ccccc2C)C1 (stereo unspecified)	1	1	·	-6	7	-8
Cc1nn(-c2ccccc2)c(Cl)c1/C=C1\SC(=S)N(CCCCCC(=O)O)C1=O	0	3	-20	2	4	5
C=CCc1c(C)nc(-c2ccccc2)nc1N/N=C/c1ccccc1	2	4	-3	5	-5	0

Screening data deposited in PubChem BioAssay by Sanford-Burnham Center for Chemical Genomics.
